Measured values from different studies.
Protocols differ between the studies behind these lines.
PIK3CG: Phosphatidylinositol 4,5-bisphosphate 3-kinase catalytic subunit gamma isoform (PIK3CG, Homo sapiens, UniProt P48736)
ADRA2B: Alpha-2B adrenergic receptor (ADRA2B, Homo sapiens, UniProt P18089)

| SMILES | target | read-out | action | technique | measurement | result |
| --- | --- | --- | --- | --- | --- | --- |
| CCc1ccc(N=C2C(=O)N(Cc3ccccc3)c3ccccc32)cc1 | PIK3CG | enzyme activity | inhibitor | ADP detection | IC50 | 2.09 nM |
| COc1cc(-c2noc(C3CNc4cnn(C)c4C3)n2)cc(Cl)c1OC (centres unmarked) | FBXW7 (Homo sapiens, UniProt Q969H0) | binding |  | SPR | Kd | > 87000 nM |
| Cc1ccc(CN2C(=O)C(=Nc3cccc(C)c3)c3ccccc32)cc1 | PIK3CG | enzyme activity | inhibitor | ADP detection | IC50 | 0.98 nM |
| COc1ccc(-c2cc(=O)c3cccc(Nc4ncc5cc(C(=O)N(C)C)n(C6CCCC6)c5n4)c3o2)cc1 | PIK3CG | enzyme activity | inhibitor | radiometric | IC50 | > 10000 nM |
| Cc1cc(Oc2ncccc2CN2CCN(c3ccccc3Br)CC2)ccc1-c1c(C)c(=O)[nH]c(=O)n1C | ADRA2B | ligand displacement |  | radioligand | Ki | 49.6 nM |
| N#Cc1ccc2c(CN3CCOCC3)cc(-c3ccc([C@@H]4CCC(=O)N4)cc3)nc2c1 | Advanced glycosylation end product-specific receptor (AGER, Homo sapiens, UniProt Q15109) | binding |  | fluorescence | Kd | 1 nM |
| NC(=O)C1=CN([C@@H]2O[C@H](COP(=O)(O)OP(=O)(O)OC[C@H]3O[C@@H](n4cnc5c(N)ncnc54)[C@H](OP(=O)(O)O)[C@@H]3O)[C@@H](O)[C@H]2O)C=CC1 | MECR (Homo sapiens, UniProt Q9BV79) | binding |  | ITC | Kd | 956 nM |
| Cc1cc(Oc2ncccc2CN2CCN(c3ccccc3O)CC2)ccc1-c1c(C)c(=O)[nH]c(=O)n1C | ADRA2B | ligand displacement |  | radioligand | Ki | 97.5 nM |
| Cc1ccc(CN2C(=O)C(=Nc3c(C(C)C)cccc3C(C)C)c3ccccc32)cc1 | PIK3CG | enzyme activity | inhibitor | ADP detection | IC50 | 18.6 nM |
| Cc1cc(Oc2ncccc2CN2CCN(c3cccc(Cl)c3Cl)CC2)ccc1-c1c(C)c(=O)[nH]c(=O)n1C | ADRA2B | ligand displacement |  | radioligand | Ki | 113 nM |
| CC(C)C[C@H](NC(=O)[C@H](CC(C)C)NC(=O)[C@H](Cc1c[nH]c2ccccc12)NC(=O)[C@H](CCC(N)=O)NC(=O)[C@@H](NC(=O)[C@H](Cc1ccccc1)NC(=O)[C@H](CC(=O)O)NC(=O)[C@H](CCC(N)=O)NC(=O)[C@H](C)NC(=O)[C@H](C)NC(=O)[C@H](CCCNC(=N)N)NC(=O)[C@H](CCC(=O)O)NC(=O)[C@H](CC(=O)O)NC(=O)[C@H](CC(C)C)NC(=O)[C@H](Cc1ccc(O)cc1)NC(=O)[C@H](CCCCN)NC(=O)[C@H](CO)NC(=O)[C@H](Cc1ccc(O)cc1)NC(=O)[C@H](CC(=O)O)NC(=O)[C@H](CO)NC(=O)[C@@H](NC(=O)[C@H](Cc1ccccc1)NC(=O)[C@@H](NC(=O)CNC(=O)[C@H](CCC(N)=O)NC(=O)C(C)(C)NC(=O)[C@@H](N)Cc1c[nH]cn1)[C@@H](C)O)[C@@H](C)O)C(C)C)C(=O)N[C@@H](CC(=O)O)C(=O)NCC(=O)NCC(=O)N1CCC[C@H]1C(=O)N[C@@H](CO)C(=O)N[C@@H](CC(C)C)C(=O)N[C@@H](CCCNC(=N)N)C(=O)N[C@@H](Cc1c[nH]cn1)C(=O)N[C@@H](Cc1ccc(O)cc1)C(=O)N[C@@H](CC(C)C)C(=O)N[C@@H](CC(N)=O)C(=O)N[C@@H](CC(C)C)C(=O)N[C@H](C(=O)N[C@H](C(=O)N[C@@H](CCCNC(=N)N)C(=O)N[C@@H](CCC(N)=O)C(=O)N[C@@H](CCCNC(=N)N)C(=O)N[C@@H](Cc1ccc(O)cc1)C(N)=O)[C@@H](C)O)C(C)C | Glucagon receptor (GCGR, Homo sapiens, UniProt P47871) | reporter gene | agonist | luciferase | EC50 | 0.12 nM |
| CC(C)c1cccc(C(C)C)c1N=C1C(=O)Nc2ccccc21 | PIK3CG | enzyme activity | inhibitor | ADP detection | IC50 | 12.6 nM |
| Cc1cc(Oc2ncccc2CN2CCN(c3ccccn3)CC2)ccc1-c1c(C)c(=O)[nH]c(=O)n1C | ADRA2B | ligand displacement |  | radioligand | Ki | 267 nM |
| CCN1/C(=C/C(C)=O)Sc2ccc(F)cc21 | ADRA2B | ligand displacement |  | radioligand | Ki | 987 nM |
